Sampled rows, rich in hits. Any-hit rate of the full collection: about 1.8%.
HTRA1 inhibitor: HTRA1 (human) protease inhibition. Q92743. recombinant HTRA1, FP-rhodamine activity-based probe, fluorescence polarization. inhibition, % at 5.96 µM. 340,000 tested, 0.5% active; in the data active = inhibition above about 36%;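 note: 0% = enzyme with DMSO and 100% = wells lacking enzyme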
Target sequence (Q92743 whole entry, looked up): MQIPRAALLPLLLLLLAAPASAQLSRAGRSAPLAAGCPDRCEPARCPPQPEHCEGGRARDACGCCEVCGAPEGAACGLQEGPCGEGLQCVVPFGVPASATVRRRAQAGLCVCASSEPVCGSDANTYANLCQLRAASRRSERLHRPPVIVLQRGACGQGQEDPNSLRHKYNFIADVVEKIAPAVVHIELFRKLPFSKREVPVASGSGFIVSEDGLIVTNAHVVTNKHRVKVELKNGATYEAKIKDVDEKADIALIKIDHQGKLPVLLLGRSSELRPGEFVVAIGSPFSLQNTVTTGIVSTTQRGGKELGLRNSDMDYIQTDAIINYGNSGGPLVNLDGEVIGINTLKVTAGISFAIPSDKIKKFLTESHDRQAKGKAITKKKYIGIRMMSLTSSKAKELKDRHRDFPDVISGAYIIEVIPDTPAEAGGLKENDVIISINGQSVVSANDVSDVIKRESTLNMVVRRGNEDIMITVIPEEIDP
mABHD4 FP: inhibits mouse alpha/beta hydrolase domain 4; purified mABHD4, FP-Rh probe fluorescence polarization; inhibition, % at 8.92 µM; 370,000 tested, 0.54% active; AID 720543;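 active = inhibition exceeding the mean over every tested compound plus 3 SD, cut at about 30% in these data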;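 note: 0% = plate median of compound wells and 100% = S159A mutant with DMSO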
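Test system: mABHD4 protein | Buffer or medium: HEPES pH 7.0 buffer, 150 mM NaCl, 0.01% Pluronic F-127 | Probe or stimulus: FP-Rh fluorescent activity-based probe, added after compound pre-incubation | Timing: Pre-incubation 45 min, probe exposure 60 min, at 25 °C | Technique: Fluorescence polarization, excitation 525 nm, emission 598 nm, BODIPY TMR filters | Repeats: Single well per compound (singlicate)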
TCR CD3 inh: blocks the human TCR-CD3 interaction | TAMRA-labeled TCR probe fluorescence, biochemical | inhibition, % at 9.4 µM | 360,000 tested, 0.37% active; in the data active = inhibition above about 19%;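 note: recombinant mutant TCR 2C K166C tagged with TAMRA read by polarization; 0% = receptor in buffer alone and 100% = receptor with positive control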
Tn7 DDE FP: DD(E)-Tn7 binding inhibition, primary FP screen; AID 720508; FP displacement of FITC-Tn7 peptide from fibrin DD(E); 0% = median of compound wells per plate; inhibition, % at 8.3 µM; 370,000 tested, 0.13% active;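 active = inhibition above the mean of compounds falling within the control limits plus 3 SD of them, cut at about 14% in these data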;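 note: 0% = plate median of compound wells and 100% = 10 µM Aha-Tn7 peptide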
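Assay system: Human clot-derived fibrin DD(E) complex | Buffer or medium: Tris/NaCl/CaCl2 buffer, pH 7.8 | Repeats: One replicate per compound | Benchmarks: Aha-Tn7 high control | Measure: % inhibition scaled between sample-field median and high-control FP | Schedule: 10 min plus 3 h, room temperature | Signal: Fluorescence polarization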
Tn6 DDE FP: DD(E)-Tn6 binding inhibition, primary FP screen; P02675; Fibrin DD(E) TRITC-Tn6 fluorescence polarization displacement; inhibition, % at 8.3 µM; 370,000 tested, 0.21% active;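 active = inhibition above a per-campaign cutoff: mean of compounds within control limits plus 3 SD, cut at about 15% in these data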;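 note: 0% = median of all compound wells on the plate and 100% = blocking peptide control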
SIAE primary: inhibitors of human sialic acid acetylesterase SIAE. Q9HAT2. AID 1053197. SIAE FP-Rh probe binding, fluorescence polarization. inhibition, % at 9.66 µM. 370,000 tested, 0.69% active;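 active = inhibition above a cutoff: mean of compounds within the control limits plus 3 SD of those, cut at about 17% in these data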;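 note: 0% = plate median of compound wells and 100% = probe without SIAE protein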
Tn6 DDE ctr: counter-screen for inhibitors of Tn6 peptide binding to fibrin DD(E) | 680 tested, 2% active | inhibition, % at 8.3 µM | AID 720621 | TRITC-Tn6 fluorescence polarization displacement; 0% = median of compound wells, not DMSO | shares compounds with Tn6 DDE FP;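 active = inhibition above the mean of test compounds lying between the control limits plus 3 SD of those, cut at about 14% in these data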;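 note: 0% = median of compound wells and 100% = wells with Aha-Tn7 blocking peptide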
Tn6 DDE conf: DD(E)-Tn6 binding inhibition, FP confirmation; FP displacement of TRITC-Tn6 peptide from DD(E); 0% = per-plate median of test wells; inhibition, % at 8.3 µM; 680 tested, 10% active; AID 720631; shares compounds with Tn6 DDE FP;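 active = inhibition above the mean of compounds lying within the control limits plus 3 SD, cut at about 16% in these data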;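 note: 100% = high control wells holding a competing inhibitor peptide at 10 µM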
* marks the source's active call; other numbers are inactive results; nt = not tested or not shown.

SMILES	HTRA1 inhibitor	mABHD4 FP	TCR CD3 inh	Tn7 DDE FP	Tn6 DDE FP	SIAE primary	Tn6 DDE ctr	Tn6 DDE conf
CCC1(C)CC(CCN(Cc2ccco2)C(C)=O)(c2ccccc2)CCO1 (stereo not drawn)	-0.2	-1.9	3.8	-0.9	16.8*	5.2	3.8	3.1
CC(Oc1ccc(F)cc1)C(O)CCN(C)C (stereo not drawn)	-3.4	3.3	9.6	-0.5	24.5*	-2.2	-6.6	-8.4
CC(=O)N1N=C(c2ccncc2)OC12CCCCCC2	8.9	-6.9	3.2	5.8	15.7*	2.4	10.3	6.9
COc1ccccc1Oc1ccc(S(=O)(=O)NCc2ccccn2)cc1	-3.5	0.0	5.0	-1.4	15.3*	-4.4	3.5	6.2
Cc1cc(C)cc(N(C(=O)c2csnn2)C(C(=O)NC2CCCC2)c2ccccn2)c1 (stereo not drawn)	-1.0	13.3	4.8	-4.0	2.0	-0.1	nt	nt
N#Cc1ccc(OCC(=O)N(C2CCCCC2)C2CCS(=O)(=O)C2)cc1 (stereo not drawn)	9.8	-0.7	-4.6	-0.9	15.6*	-2.2	9.6	5.6
CC(C)NC(=O)c1onc(CSc2nc3ccccc3[nH]2)c1C(=O)NC(C)C	0.1	-3.0	6.0	-1.6	15.3*	0.6	3.6	-1.0
N#CCCCSc1nnc(Cc2ccc3c(c2)OCO3)o1	4.8	8.7	6.1	-4.6	17.7*	6.0	4.0	-4.9
CN(C(=O)c1cccc(NC(=O)Cc2cccc(NC(=O)C3CCCN(C(=O)c4ccccc4)C3)c2)c1)C1CC1 (stereo not drawn)	6.9	-0.6	-10.3	1.2	2.6	3.8	nt	nt
CCN1C(=O)/C(=C2\SC(=S)N(CCCOC)C2=O)c2ccccc21	0.2	-1.1	-7.6	-1.9	2.0	5.6	nt	nt
O=C(c1cccs1)N1CCN(Cc2ccccc2)CC1	-0.5	-6.3	-6.2	6.8	5.0	2.9	nt	nt
CSc1cccc(NC(=O)NCc2cccc(CNC(=O)Nc3cccc(SC)c3)c2)c1	-14.4	-12.8	4.7	8.4	27.0*	-35.0	5.1	-4.1
CC(=O)c1ccc(NC(=S)NCCc2ccc(S(N)(=O)=O)cc2)cc1	9.1	-2.9	1.8	4.3	15.3*	6.6	-8.0	-12.4
COc1ccc(C)cc1N(C(=O)c1snc(C(N)=O)c1N)C(C(=O)NC1CCCCC1)c1ccc(C)o1 (stereo not drawn)	-11.8	-1.6	8.7	-3.8	0.5	2.4	nt	nt
COc1ccc(NC(=O)N(C)C[C@@H]2OCc3ccccc3-c3c(n(C)c4ccccc34)C(=O)N([C@H](C)CO)C[C@H]2C)c(OC)c1	-5.0	9.5	3.8	-6.2	17.3*	8.3	-3.7	-5.3
CCN(Cc1nc2cc(Cl)ccc2c(=O)[nH]1)C(=O)c1cc(C2CC2)nn1-c1ccccc1	-37.1	-3.6	-7.3	-5.2	15.8*	-7.5	-1.3	-16.3
O=C(Nc1nccs1)c1ccc(-c2ccc(F)c(Cl)c2)o1	-33.0	-3.9	7.3	4.3	27.3*	-40.1	1.8	16.0*
Cc1ccc(S(=O)(=O)N2CCOCC2)cc1NC(=O)CN(C)CC(=O)Nc1cccc(F)c1	-0.3	0.1	-2.2	4.4	-0.3	3.2	nt	nt
COc1ccc(NS(=O)(=O)c2ccc3nc(COc4cccc5ccccc45)[nH]c3c2)cc1	-78.1	-92.9	0.1	4.9	6.0	-126.5	nt	nt
COc1ccc(CNC(=O)C[C@H]2C[C@H](C(=O)N3CCOCC3)[C@@]3(CCC4CCCC4)c4[nH]c5cc(-c6ccco6)ccc5c4CCN3C2=O)cc1OC	-2.7	0.1	2.7	6.1	16.1*	-4.6	7.3	3.3
COc1cccc(NC(=O)N2CCN(S(C)(=O)=O)CC2)c1	-1.3	5.8	1.8	-7.5	0.8	4.2	nt	nt
CC(C)CC(=O)N1CCc2cc(S(=O)(=O)N(C)Cc3ccco3)ccc21	nt	-1.6	nt	5.1	4.6	3.4	nt	nt
Cc1ccc(C(=O)C2C(=O)c3ccccc3C2=O)cc1	5.2	-2.4	2.0	5.4	-7.3	8.4	nt	nt
